Experimental findings from ChEMBL document CHEMBL4411265, “Bioactive Pentacyclic Triterpenes from the Root Bark Extract of Myrianthus arboreus, a Species Used Traditionally to Treat Type-2 Diabetes” (J Nat Prod, 2018) are described below.

Data set [1] has as its target T1, Glycogen synthase kinase-3 (Homo sapiens) (UniProt P49840+P49841). Description: Activation of GSK3 phosphorylation in human HepG2 cells at MNTD after 18 hrs by Western blot analysis relative to control. The class given is cell-based. A digest of the protocol:
(§1)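 Confluent H4IIE rat hepatoma cells (DMEM, 10% FBS) or HepG2 human hepatoma cells (DMEM/F12, 10% FBS) exposed 18 h to samples at maximal nontoxic concentration, 0.1% DMSO vehicle; RIPA lysates, 40 μg protein by SDS-PAGE, nitrocellulose blotting, 5% milk block. Antibodies against p-Akt Thr308/Akt, p-AMPKα Thr172/AMPK, p-GSK-3 Ser9/GSK-3, HRP secondary, ECL detection. Phospho/total ratio relative to DMSO; three independent passages.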

Data set [2] is described as follows: Solubility of the compound in DMSO. The class given is physicochemical.
Data set [3] concerns the target RAC-alpha serine/threonine-protein kinase (Rattus norvegicus) (UniProt P47196). As to the kind of experiment: Activation of Akt in rat […] cells assessed as increase in ratio of phosphorylated Akt to total AKt level at MNTD after 18 hrs by Western blot analysis relative to control. The format is cell-based. The method, boiled down:
as §1

Data set [4] addresses T2, Glucose-6-phosphatase catalytic subunit 1 (Rattus norvegicus) (UniProt P43428).
T2 sequence (whole entry): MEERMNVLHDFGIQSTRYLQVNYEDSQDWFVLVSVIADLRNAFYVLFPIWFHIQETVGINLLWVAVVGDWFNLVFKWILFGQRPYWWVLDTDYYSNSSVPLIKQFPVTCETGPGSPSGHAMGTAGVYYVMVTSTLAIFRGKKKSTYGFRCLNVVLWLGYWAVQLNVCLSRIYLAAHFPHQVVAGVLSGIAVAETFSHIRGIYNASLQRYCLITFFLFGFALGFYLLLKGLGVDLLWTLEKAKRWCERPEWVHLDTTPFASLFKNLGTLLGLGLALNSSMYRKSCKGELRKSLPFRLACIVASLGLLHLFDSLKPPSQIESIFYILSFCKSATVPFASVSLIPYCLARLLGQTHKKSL
Description: Inhibition of glucose-6-phosphatase in rat […] cells at MNTD using glucose-6-phosphate as substrate preincubated overnight followed by substrate addition and measured after 40 mins relative to control. The format is cell-based. A digest of the protocol:
(§2)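 H4IIE rat hepatoma cells at 90% confluence treated overnight at maximal nontoxic concentration, 0.1% DMSO vehicle. Lysis in phosphate buffer with 0.05% Triton; lysate incubated with glucose-6-phosphate buffer 40 min at 37 °C. Released glucose read by glucose kit against standard curve, normalized to BCA protein; percent change from vehicle. Means of three experiments in triplicate.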

The species entered for the next data set is Rattus norvegicus. Description: Activation of AMPK in rat […] cells assessed as increase AMPK phosphorylation at MNTD after 18 hrs by Western blot analysis relative to control. The format is cell-based. The method, boiled down:
as §1

Data set [5] deals with T3, Glycogen [starch] synthase, liver (Homo sapiens) (UniProt P54840).
T3 sequence (whole entry): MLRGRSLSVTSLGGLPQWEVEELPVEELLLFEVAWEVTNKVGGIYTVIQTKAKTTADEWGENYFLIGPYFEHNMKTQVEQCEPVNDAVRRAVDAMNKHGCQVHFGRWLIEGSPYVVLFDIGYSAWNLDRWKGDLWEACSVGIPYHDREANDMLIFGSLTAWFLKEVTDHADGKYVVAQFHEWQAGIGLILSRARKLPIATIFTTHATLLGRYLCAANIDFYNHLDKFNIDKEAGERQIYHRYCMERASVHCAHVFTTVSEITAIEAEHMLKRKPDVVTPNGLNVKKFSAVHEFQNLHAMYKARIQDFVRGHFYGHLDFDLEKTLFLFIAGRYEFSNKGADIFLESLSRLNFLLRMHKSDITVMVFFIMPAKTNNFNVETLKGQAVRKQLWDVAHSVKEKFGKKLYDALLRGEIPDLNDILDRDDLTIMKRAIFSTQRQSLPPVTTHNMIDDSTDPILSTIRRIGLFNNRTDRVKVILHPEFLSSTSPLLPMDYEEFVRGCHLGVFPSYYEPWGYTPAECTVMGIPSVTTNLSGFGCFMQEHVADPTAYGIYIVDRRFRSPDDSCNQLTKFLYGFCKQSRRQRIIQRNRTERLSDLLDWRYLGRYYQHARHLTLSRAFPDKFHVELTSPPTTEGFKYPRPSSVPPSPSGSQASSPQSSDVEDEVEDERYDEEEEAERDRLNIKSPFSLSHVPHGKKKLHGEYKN
Description: Activation of insulin-stimulated glycogen synthase in human HepG2 cells at MNTD using [U-14C]UDP glucose as substrate preincubated for 18 hrs followed by insulin stimulation and measured after 15 mins by beta-counting method relative to control. The class given is cell-based.

The target in data set [6] is T4, Glycogen [starch] synthase, liver (Homo sapiens, UniProt P54840).
T4 sequence (P54840 whole entry): T3 sequence (whole entry)
Description: Activation of insulin-stimulated glycogen synthase in human HepG2 cells using [U-14C]UDP glucose as substrate preincubated for 18 hrs followed by insulin stimulation and measured after 15 mins by beta-counting method. The format is cell-based.

Data set [7] deals with T5, Glucose-6-phosphatase catalytic subunit 1 (Rattus norvegicus, UniProt P43428).
T5 sequence (P43428 whole entry): T2 sequence (whole entry)
As to the kind of experiment: Inhibition of glucose-6-phosphatase in rat H42E cells using glucose-6-phosphate as substrate preincubated overnight followed by substrate addition and measured after 40 mins. The format is cell-based. A digest of the protocol:
as §2

The target in data set [8] is T1, Glycogen synthase kinase-3 (Homo sapiens). Description: Activation of GSK3 in human HepG2 cells assessed as increase in ratio of phosphorylated GSK3 to total GSK3 level at MNTD after 18 hrs by Western blot analysis relative to control. The format is cell-based. The method, boiled down:
as §1

T1 sequence (P49840 whole entry, looked up): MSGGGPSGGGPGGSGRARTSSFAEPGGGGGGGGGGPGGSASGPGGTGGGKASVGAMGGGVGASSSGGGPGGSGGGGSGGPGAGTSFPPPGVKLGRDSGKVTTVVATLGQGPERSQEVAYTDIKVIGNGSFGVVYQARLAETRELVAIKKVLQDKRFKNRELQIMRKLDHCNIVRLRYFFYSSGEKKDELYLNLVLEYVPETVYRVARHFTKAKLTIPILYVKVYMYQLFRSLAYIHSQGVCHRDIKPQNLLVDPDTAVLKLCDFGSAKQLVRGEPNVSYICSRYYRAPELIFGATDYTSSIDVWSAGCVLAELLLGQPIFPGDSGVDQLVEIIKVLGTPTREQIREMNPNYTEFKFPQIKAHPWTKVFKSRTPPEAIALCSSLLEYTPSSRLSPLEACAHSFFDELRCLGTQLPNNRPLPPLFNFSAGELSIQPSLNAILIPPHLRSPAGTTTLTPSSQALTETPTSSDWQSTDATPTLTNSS
T1 sequence (P49841 whole entry, looked up): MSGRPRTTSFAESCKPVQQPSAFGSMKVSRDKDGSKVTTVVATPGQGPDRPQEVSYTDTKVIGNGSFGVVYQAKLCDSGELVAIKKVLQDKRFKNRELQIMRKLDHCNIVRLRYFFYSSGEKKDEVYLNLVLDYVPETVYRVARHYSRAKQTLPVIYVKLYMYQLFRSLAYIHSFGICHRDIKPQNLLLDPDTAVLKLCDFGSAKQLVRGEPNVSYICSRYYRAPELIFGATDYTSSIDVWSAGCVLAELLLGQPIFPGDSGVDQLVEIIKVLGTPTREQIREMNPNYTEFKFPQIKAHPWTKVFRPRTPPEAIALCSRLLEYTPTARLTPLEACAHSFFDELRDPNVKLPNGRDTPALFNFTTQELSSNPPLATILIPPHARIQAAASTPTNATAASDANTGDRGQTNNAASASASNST
RAC-alpha serine/threonine-protein kinase (Rattus norvegicus), sequence (P47196 whole entry): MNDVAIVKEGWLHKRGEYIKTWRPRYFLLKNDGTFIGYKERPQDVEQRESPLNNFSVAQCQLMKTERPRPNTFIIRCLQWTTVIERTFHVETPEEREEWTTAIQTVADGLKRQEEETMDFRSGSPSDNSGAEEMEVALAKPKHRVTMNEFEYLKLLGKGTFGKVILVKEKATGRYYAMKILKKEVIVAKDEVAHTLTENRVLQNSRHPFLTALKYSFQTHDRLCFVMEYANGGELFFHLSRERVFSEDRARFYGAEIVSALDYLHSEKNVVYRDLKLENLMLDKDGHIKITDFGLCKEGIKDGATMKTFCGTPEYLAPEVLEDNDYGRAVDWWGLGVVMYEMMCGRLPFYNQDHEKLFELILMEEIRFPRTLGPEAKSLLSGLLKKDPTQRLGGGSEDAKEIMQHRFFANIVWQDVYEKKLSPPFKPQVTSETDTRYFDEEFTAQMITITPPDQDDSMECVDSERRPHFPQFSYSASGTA

In data set [1], `NC(=O)c1ncn([C@@H]2O[C@H](CO)[C@@H](O)[C@H]2O)c1N` gave a fold change (FC) of 2.

For `CC[C@H](/C=C/[C@@H](C)[C@H]1CC[C@H]2[C@@H]3CC=C4C[C@@H](O)CC[C@]4(C)[C@H]3CC[C@]12C)C(C)C` [STIGMASTEROL], in data set [2], the solubility result was “Insoluble”.

For `C[C@H]1[C@H](C)CC[C@]2(C(=O)O)CC[C@]3(C)C(=CC[C@@H]4[C@@]5(C)CC[C@H](O)C(C)(C)[C@@H]5CC[C@]43C)[C@H]12`, the fold change (FC) in [3] was 2.2 to 4.8; in [1], 2; in the data set listed under Rattus norvegicus, 2.2 to 3.5; in [5], 1.5 to 3.5. In addition, the inhibition in data set [4] was in the range of 18 to 32%.

Regarding `COc1cc(/C=C/C(=O)O[C@H]2[C@H](OC(C)=O)C[C@]3(C)[C@H]4CC=C5[C@H]6[C@](C(=O)O)(CC[C@@H](C)[C@@]6(C)O)CC[C@@]5(C)[C@]4(C)CC[C@H]3C2(C)C)ccc1O`, the fold change (FC) is 2.2 to 4.8 in data set [3], 2 in data set [1], 2.2 to 3.5 in the data set listed under Rattus norvegicus and 1.5 to 3.5 in data set [5]. In data set [4], this compound had an inhibition of 18 to 32%. Besides, a half-maximal effect in data set [6] (EC50) was put at 4.1 µM. In data set [7], this compound displayed a concentration for half-maximal inhibition (IC50) of 4.8 µM.

On to `CC[C@H](CC[C@@H](C)[C@H]1CC[C@H]2[C@@H]3CC=C4C[C@@H](O)CC[C@]4(C)[C@H]3CC[C@]12C)C(C)C` [BETA-SITOSTEROL], for which the solubility result in data set [2] is given as “Insoluble”.

For `COc1cc(/C=C/C(=O)O[C@H]2[C@H](O)C[C@]3(C)[C@H]4CC=C5[C@H]6[C@](C(=O)O)(CC[C@@H](C)[C@@]6(C)O)CC[C@@]5(C)[C@]4(C)CC[C@H]3C2(C)C)ccc1O`, the fold change (FC) was 2.2 to 4.8 in data set [3], 2.2 to 3.5 in the data set listed under Rattus norvegicus, 1.5 to 3.5 in data set [5] and 1.8 in [8]. Moreover, the inhibition in data set [4] is 18 to 32%.
